The values that follow come from ChEMBL document CHEMBL1828568, “Novel imaging agents for β-amyloid plaque based on the N-benzoylindole core” (Bioorg Med Chem Lett, 2011).

Experiment [1] in a line: Binding affinity to amyloid beta fibrils. The method, boiled down:
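Competitive binding to Aβ1–40 aggregates, with [125I]TZDM as the radiolabeled reference ligand displaced by unlabeled test compound. Run in triplicate and reported as mean ± SD.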

Experiment [2] can be described thus: Displacement of [125I]TZDM from amyloid beta (1 to 40) aggregates after 2 hrs by gamma counting. The method, boiled down:
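Competition binding against [125I]TZDM as radiolabeled standard, using Aβ1–40 aggregates; run in triplicate, results as mean ± SD.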

The Ki is the equilibrium dissociation constant of an inhibitor or competing ligand from its target. Read a low Ki as a stronger hold on the target.

With `CC(C)Cc1ccc([C@H](C)C(=O)O)cc1` [DEXIBUPROFEN], the Ki in experiment [1] is 44.4 nM. `O=C(/C=C/c1ccccc1)n1ccc2ccccc21` displayed an inhibition constant Ki in experiment [2] of 15.9 nM. For the compound `O=C(/C=C/c1ccccc1)n1ccc2cc(Cl)ccc21`, affinity in experiment [2] was put at a Ki of 36.4 nM. In the case of `COc1ccc2c(ccn2C(=O)/C=C/c2ccccc2)c1`, in experiment [2], the affinity corresponds to a Ki of 68.2 nM.
